Source: PubChem (Johns Hopkins Ion Channel Center)
In the library only some 2.3% were active in any assay of this set; here they are far more common.
TRPC6 activator: mouse TRPC6 channel activation; Q61143; HEK293-TRPC6 membrane potential dye fluorescence; active compounds read high; B-score at 10 µM; actives 0.13% (n = 310,000);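 active = B-score of the integrated fluorescence ratio above library mean plus 3 SD, and starting fluorescence ratio within library mean plus 5 SD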;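 also: higher score means more depolarization so channel activation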
Target sequence (Q61143 whole entry, looked up): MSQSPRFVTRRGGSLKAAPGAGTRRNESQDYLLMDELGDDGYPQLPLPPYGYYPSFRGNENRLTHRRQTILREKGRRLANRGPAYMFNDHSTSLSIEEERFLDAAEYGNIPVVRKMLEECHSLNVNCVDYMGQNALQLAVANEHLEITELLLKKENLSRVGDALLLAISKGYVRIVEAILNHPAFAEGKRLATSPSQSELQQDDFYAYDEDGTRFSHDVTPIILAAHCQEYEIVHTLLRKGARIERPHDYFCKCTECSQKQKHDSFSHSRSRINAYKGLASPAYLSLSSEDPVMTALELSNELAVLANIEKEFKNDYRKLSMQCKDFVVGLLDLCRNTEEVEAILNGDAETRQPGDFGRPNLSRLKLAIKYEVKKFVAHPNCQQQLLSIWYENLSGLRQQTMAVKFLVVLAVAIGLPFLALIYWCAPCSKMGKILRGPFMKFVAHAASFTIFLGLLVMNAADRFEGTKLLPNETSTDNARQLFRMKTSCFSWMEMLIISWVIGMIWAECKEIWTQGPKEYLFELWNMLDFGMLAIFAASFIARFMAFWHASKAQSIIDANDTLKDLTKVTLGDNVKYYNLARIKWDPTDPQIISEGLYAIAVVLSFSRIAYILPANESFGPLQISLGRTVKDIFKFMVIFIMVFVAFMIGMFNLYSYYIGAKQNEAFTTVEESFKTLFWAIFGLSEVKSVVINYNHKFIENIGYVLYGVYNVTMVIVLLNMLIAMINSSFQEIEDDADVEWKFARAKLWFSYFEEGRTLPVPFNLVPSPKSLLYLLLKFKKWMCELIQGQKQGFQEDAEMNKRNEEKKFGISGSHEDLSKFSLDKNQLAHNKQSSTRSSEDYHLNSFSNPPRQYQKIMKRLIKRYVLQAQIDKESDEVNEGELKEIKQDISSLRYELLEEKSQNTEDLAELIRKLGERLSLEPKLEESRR
TRPC4 agonist: activators of mouse TRPC4 channel. AID 2237. actives 0.49% (n = 310,000). Q9QUQ5. B-score at 10 µM. HEK293 TRPC4beta/mu-opioid, Fluo4 calcium fluorescence; active compounds read high;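 active = B-score above 5 SD of library B-scores, and initial fluorescence ratio not above library mean plus 5 SD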;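 also: positive B-score marks a calcium rise read as TRPC4 activation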
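Material: TRPC4beta and mu-opioid receptor HEK293 stable cells | Incubation: 45 min room-temperature Fluo4 loading, 110 s read | Detection: Kinetic Fluo4 calcium fluorescence | Measure: Integrated baseline-normalised fluorescence ratio, converted to per-well B score | Benchmarks: Low control buffer alone, high control maximal DAMGO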
TRPC4 inh: inhibitors of mouse TRPC4 channel; B-score at 10 µM; actives 0.39% (n = 300,000); HEK293 TRPC4beta/mu-opioid, DAMGO-evoked Fluo4 calcium flux; active compounds read low;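 active = B-score over 3 SD under the library average, no early fluorescence shift, positive overall ratio signal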
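System: stable TRPC4beta/mu-opioid receptor HEK293 cells; Dosing: single-point compound dosing; Measured by: Fluo4 Ca2+ flux fluorescence; Read-out basis: per-well B score of integrated baseline-normalized Fluo4 ratio.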
TRPC6 inhibitor: inhibitors of mouse TRPC6 channel | HEK293-TRPC6, membrane potential dye, ACh-evoked depolarization; active compounds read low | B-score at 10 µM | Q61143 | actives 1.1% (n = 310,000);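 active = B-score under library mean minus 3 SD, initial fluorescence not abnormally high, positive integrated signal ratio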;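 also: B-score derived from integrated fluorescence ratio over the kinetic read; more negative B-score means stronger inhibition of depolarization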
TRPC4 PAM: allosterically enhances the mouse TRPC4 cation channel | HEK293 TRPC4beta/mu-opioid, DAMGO EC20, Fluo-4 Ca2+ flux; active compounds read high | B-score at 10 µM | actives 0.42% (n = 310,000);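 active = B-score of calcium response area above 5 SD of library B-scores, with initial fluorescence ratio within 5 SD of library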
TRPC4 spec 2: second selectivity test of TRPC6 inhibitors: effect on mouse TRPC4. actives 42% (n = 920). inhibition, % at 10 µM. HEK293 TRPC4/MOR, membrane potential dye fluorescence; channel activated by saturating DAMGO dose. shares compounds with TRPC6 inhibitor;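 active = compounds whose fluorescence signal differed from control wells by over 3 SD, either direction, in both duplicate plates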
TRPC4 spec: mouse TRPC4 off-target activity of TRPC6 inhibitors; HEK293 TRPC4/mu-opioid, membrane potential fluorescence; actives 61% (n = 920); shares compounds with TRPC6 inhibitor; activity change, negative = inhibition, % at 10 µM;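 active = rise or fall in signal beyond 3 SD of buffer-only wells in both replicate plates, either sign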;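 also: integrated kinetic ratio of fluorescence range over baseline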
HEK293 MPD ctr 2-1: parental HEK293 nonspecific activity of TRPC6 inhibitors, second screen; shares compounds with TRPC6 inhibitor; parental HEK293 membrane potential dye fluorescence; maximal acetylcholine challenge after compound addition; signal change vs control, % at 10 µM; actives 31% (n = 920);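 active = membrane potential signal moving either way by over 3 SD of the maximum-effect control, in both duplicate plates, meaning non-specific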
HEK293 MPD ctr-1: checks TRPC6 inhibitor effects in parental HEK293 cells; shares compounds with TRPC6 inhibitor; parental HEK293 membrane potential dye fluorescence; membrane potential signal change, % at 10 µM; actives 60% (n = 920); AID 2780;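 active = membrane potential signal shifting up or down by more than 3 SD of buffer-only wells, on both duplicate plates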
HEK293 MPD ctr-2: parental HEK293 nonspecific activity of TRPC6 modulators | membrane potential dye fluorescence | actives 51% (n = 2,400) | shares compounds with TRPC6 inhibitor | membrane potential signal change, % at 10 µM;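 active = membrane potential signal moves up or down beyond 5 SD from buffer-only wells, on both duplicate plates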
HEK293 MPD ctr 2-2: second counter-screen for TRPC6 modulators: effect in parental HEK293 cells; shares compounds with TRPC6 inhibitor; AID 488926; membrane potential dye fluorescence; after compound, maximal acetylcholine stimulation; actives 14% (n = 2,400); inhibition, % at 10 µM;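 active = membrane potential signal drops by more than 5 SD from the mean control signal, in both duplicate plates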
TRPC4 ctr mod: mouse TRPC4 off-target activity of TRPC6 modulators; shares compounds with TRPC6 inhibitor; HEK293 TRPC4/mu-opioid, membrane potential fluorescence; percent change from control (negative = decrease, positive = increase), % at 10 µM; actives 69% (n = 2,400);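 active = membrane potential signal moved up or down beyond 5 SD of buffer control wells, in both duplicate plates, actives on both sides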
TRPC4/MOR inh 2: second check of whether TRPC6 modulators also affect mouse TRPC4. shares compounds with TRPC6 inhibitor. HEK293 TRPC4/mu-opioid, membrane potential dye fluorescence; stimulated with maximal-effect DAMGO. inhibition, % at 10 µM. actives 55% (n = 2,400). AID 488928;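 active = drop in membrane potential signal beyond 5 SD of the control wells in both duplicate plates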;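 also: TRPC4 counter screen for TRPC6 hits run under conditions tuned for TRPC6 not TRPC4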
TRPC6 block conf: confirmation of mouse TRPC6 inhibitors. shares compounds with TRPC6 inhibitor. HEK293-TRPC6, membrane potential dye, ACh-evoked depolarization. inhibition, % at 10 µM. actives 43% (n = 3,300). AID 488960;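 active = fluorescence ratio falls more than 5 SD below the full-stimulation control mean, in both duplicate runs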;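 also: integrated fluorescence ratio of peak minus minimum over baseline after agonist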
TRPC6 act conf: mouse TRPC6 activator confirmation | actives 11% (n = 2,800) | activation, % at 10 µM | HEK293-TRPC6 membrane potential dye fluorescence, FDSS | shares compounds with TRPC6 inhibitor | AID 488961;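 active = ratio signal rise beyond 5 SD above unstimulated control wells' mean, seen in both duplicate runs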
Large screens that a line does not name were inactive (follow-up assays come after a bar, where shown).

C[n+]1ccc(/C=N/Nc2nc(Cl)c(C#N)c(Cl)c2Cl)cc1	TRPC6 inhibitor -7.59 | TRPC4 spec 2 65.5% | TRPC4 spec inactive | HEK293 MPD ctr 2-1 -108.0% | HEK293 MPD ctr-1 inactive | TRPC6 block conf 61.9% | TRPC6 act conf inactive
Cc1ccc2c(Cl)cc(Cl)c(OCC(=O)Nc3cc(S(=O)(=O)N(C)C)ccc3C)c2n1	none
CC(C)CCNC(=S)Nc1ccc2nc3n(c(=O)c2c1)CCCCC3	TRPC6 inhibitor -5.17 | HEK293 MPD ctr-2 inactive | HEK293 MPD ctr 2-2 inactive | TRPC4 ctr mod inactive | TRPC4/MOR inh 2 inactive | TRPC6 block conf inactive | TRPC6 act conf inactive
CCOC(=O)c1cc(C)n(-c2c(C)n(C)n(-c3ccccc3)c2=O)c1C	TRPC6 inhibitor -6 | HEK293 MPD ctr-2 inactive | HEK293 MPD ctr 2-2 inactive | TRPC4 ctr mod inactive | TRPC4/MOR inh 2 inactive | TRPC6 block conf inactive | TRPC6 act conf inactive
O=C(CSc1ccc2c(c1)OCCO2)NCCc1ccc(Cl)cc1Cl	TRPC6 inhibitor -5.44 | HEK293 MPD ctr-2 350.0% | HEK293 MPD ctr 2-2 inactive | TRPC4 ctr mod 16.0% | TRPC4/MOR inh 2 inactive | TRPC6 block conf inactive | TRPC6 act conf inactive
c1ccc(CNCCC(Cc2ccccc2)c2ccco2)cc1 (stereo unspecified)	none
O=C(Nc1nnc(-c2ccccc2Cl)o1)c1ccc(S(=O)(=O)N2CCCCCC2)cc1	TRPC4 agonist 71, TRPC6 inhibitor -6.29 | HEK293 MPD ctr-2 inactive | HEK293 MPD ctr 2-2 inactive | TRPC4 ctr mod -10.5% | TRPC4/MOR inh 2 inactive | TRPC6 block conf inactive | TRPC6 act conf inactive
CC(=O)NC(=S)NNC(=O)CCc1ccccc1	none
CCN1CCN(c2c(C=O)c(Cl)nc3ccc(OC)cc23)CC1	TRPC4 agonist 78, TRPC6 inhibitor -7.55 | HEK293 MPD ctr-2 -276.0% | HEK293 MPD ctr 2-2 72.0% | TRPC4 ctr mod inactive | TRPC4/MOR inh 2 54.0% | TRPC6 block conf 57.5% | TRPC6 act conf inactive
CCCCN(C)C(=O)Cn1nc(Cc2ccncc2)c2ccccc2c1=O	none
O=C(CC1Nc2cccc3cccc(c23)NC1=O)Nc1ccc(F)cc1 (stereo unspecified)	TRPC6 inhibitor -5 | HEK293 MPD ctr-2 inactive | HEK293 MPD ctr 2-2 inactive | TRPC4 ctr mod -11% | TRPC4/MOR inh 2 40% | TRPC6 block conf inactive | TRPC6 act conf inactive
COc1cccc2cc(C(=O)NCCc3ccccc3)oc12	TRPC6 inhibitor -6.2 | HEK293 MPD ctr-2 90% | HEK293 MPD ctr 2-2 inactive | TRPC4 ctr mod 16% | TRPC4/MOR inh 2 inactive | TRPC6 block conf inactive
Cc1ccc(C(=O)c2ccccc2C(=O)OCC(=O)Nc2cccc([N+](=O)[O-])c2)cc1	TRPC6 inhibitor -6.49 | HEK293 MPD ctr-2 inactive | HEK293 MPD ctr 2-2 inactive | TRPC4 ctr mod inactive | TRPC4/MOR inh 2 inactive | TRPC6 block conf inactive | TRPC6 act conf inactive
O=C(CSc1ncc(-c2ccccc2)n1CC1CCCO1)N1CCCCC1 (stereo unspecified)	TRPC6 inhibitor -6 | HEK293 MPD ctr-2 100% | HEK293 MPD ctr 2-2 inactive | TRPC4 ctr mod 13% | TRPC4/MOR inh 2 inactive | TRPC6 block conf inactive
Oc1ccc(-c2[nH]ncc2-c2ccc(Cl)cc2)c(O)c1	TRPC6 inhibitor -7.4 | HEK293 MPD ctr-2 -74% | HEK293 MPD ctr 2-2 inactive | TRPC4 ctr mod -22% | TRPC4/MOR inh 2 79% | TRPC6 block conf 46% | TRPC6 act conf inactive
CNC(=O)CSCc1c(Cl)cccc1Cl	TRPC6 inhibitor -11.4 | HEK293 MPD ctr-2 inactive | HEK293 MPD ctr 2-2 inactive | TRPC4 ctr mod inactive | TRPC4/MOR inh 2 inactive | TRPC6 block conf inactive | TRPC6 act conf inactive
O=C1CNC(=S)N1Cc1cccc(Cl)c1	TRPC6 inhibitor -6.95 | TRPC4 spec 2 inactive | TRPC4 spec -12.1% | HEK293 MPD ctr 2-1 inactive | HEK293 MPD ctr-1 inactive | TRPC6 block conf inactive | TRPC6 act conf inactive
COc1cc2c(cc1OC)C(=S)NC1(CCCC1)C2	none
COc1ccc(-c2coc3cc(O)cc(O)c3c2=O)cc1	none
CCOC(=O)C1=C(C)NC(C)=C(C(=O)OCC)C1c1sccc1C	TRPC6 inhibitor -5.4 | HEK293 MPD ctr-2 inactive | HEK293 MPD ctr 2-2 inactive | TRPC4 ctr mod inactive | TRPC4/MOR inh 2 40% | TRPC6 block conf inactive | TRPC6 act conf inactive
O=C1C=C(O)CC(c2ccc(Cl)cc2)C1 (stereo unspecified)	none
O=C(COC(=O)Cc1cccs1)Nc1ccc(F)c(F)c1F	none
Cn1c(-c2ccc(F)cc2)cnc1NCc1cc2c(cc1[N+](=O)[O-])OCO2	TRPC6 inhibitor -6.15 | HEK293 MPD ctr-2 inactive | HEK293 MPD ctr 2-2 inactive | TRPC4 ctr mod -15.5% | TRPC4/MOR inh 2 76.5% | TRPC6 block conf 72.5% | TRPC6 act conf inactive
Cc1ccc(Cl)cc1NC(=O)CC(O)(C(F)(F)F)C(F)(F)F	TRPC6 inhibitor -8.14 | TRPC4 spec 2 58.0% | TRPC4 spec 41.3% | HEK293 MPD ctr 2-1 -77.0% | HEK293 MPD ctr-1 28.0% | TRPC6 block conf 110.1%
